Measured values published in ChEMBL document CHEMBL1125789, “Synthesis and selective class III antiarrhythmic activity of novel N-heteroaralkyl-substituted 1-(aryloxy)-2-propanolamine and related propylamine derivatives” (J Med Chem, 1991).

What was measured:
Canis familiaris [1] = organism: Canis familiaris; assay: Maximum rate of rise of the upstroke of transmembrane potential, in canine Purkinje Fibers at a concentration of 0.3 uM at 300 ms (simulating tachycardia); format: functional; design: unit not given here; conditions: Canis lupus familiaris, Purkinje fiber
Outline: (§1)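 Isolated canine Purkinje fiber bundles were driven by square-wave pulses 2.0 ms long at 2× threshold and equilibrated ≥1 h to steady state. Each concentration was superfused 45–60 min before recording, and action potentials were sampled at 4–6 sites per fiber in control and after drug, giving Vmax and APD to −60 mV.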

Canis familiaris [2] = organism: Canis familiaris; assay: Maximum rate of rise of the upstroke of transmembrane potential, in canine Purkinje Fibers at a concentration of 1.0 uM at 300 ms (simulating tachycardia); format: functional; design: unit not given here; conditions: Canis lupus familiaris, Purkinje fiber; outline: as §1
Canis familiaris [3] = organism: Canis familiaris; assay: Repolarization to reach -60mV, in canine Purkinje Fibers at a concentration of 1.0 uM at 300 ms (simulating tachycardia); format: functional, Canis lupus familiaris, Purkinje fiber; outline: as §1
Canis familiaris [4] = organism: Canis familiaris; assay: Maximum rate of rise of the upstroke of transmembrane potential, in canine Purkinje Fibers at a concentration of 0.3 uM at 1000 ms (simulating normal heart rate); format: functional; design: unit not given here; conditions: Canis lupus familiaris, Purkinje fiber; outline: as §1
Canis familiaris [5] = organism: Canis familiaris; assay: Repolarization to reach -60mV, in canine Purkinje Fibers at a concentration of 0.3 uM at 300 ms (simulating tachycardia); format: functional, Canis lupus familiaris, Purkinje fiber; outline: as §1
Canis familiaris [6] = organism: Canis familiaris; assay: repolarization to reach -60mV, in canine Purkinje Fibers at a concentration of 3.0 uM at 1000 ms (simulating normal heart rate); format: functional, Canis lupus familiaris, Purkinje fiber
Outline: (§2)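 Purkinje fiber bundles were stimulated with square-wave current pulses of 2.0 ms at twice threshold and equilibrated for at least 1 h, or until action potential parameters were steady. Each concentration was superfused for 45-60 min to reach steady state. Action potentials were recorded at four to six sites per fiber, under control and after drug.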

Canis familiaris [7] = organism: Canis familiaris; assay: Repolarization to reach -60mV, in canine Purkinje Fibers at a concentration of 3.0 uM at 300 ms (simulating tachycardia); format: functional, Canis lupus familiaris, Purkinje fiber; outline: as §1
Canis familiaris [8] = organism: Canis familiaris; assay: Maximum rate of rise of the upstroke of transmembrane potential, in canine Purkinje Fibers at a concentration of 1.0 uM at 1000 ms (simulating normal heart rate); format: functional; design: unit not given here; conditions: Canis lupus familiaris, Purkinje fiber; outline: as §1
Canis familiaris [9] = organism: Canis familiaris; assay: repolarization to reach -60mV, in canine Purkinje Fibers at a concentration of 0.3 uM at 1000 ms (simulating normal heart rate); format: functional, Canis lupus familiaris, Purkinje fiber; outline: as §2
Canis familiaris [10] = organism: Canis familiaris; assay: Maximum rate of rise of the upstroke of transmembrane potential, in canine Purkinje Fibers at a concentration of 3.0 uM at 1000 ms (simulating normal heart rate); format: functional; design: unit not given here; conditions: Canis lupus familiaris, Purkinje fiber; outline: as §1
Canis familiaris [11] = organism: Canis familiaris; assay: Maximum rate of rise of the upstroke of transmembrane potential, in canine Purkinje Fibers at a concentration of 3.0 uM at 300 ms (simulating tachycardia); format: functional; design: unit not given here; conditions: Canis lupus familiaris, Purkinje fiber; outline: as §1
Canis familiaris [12] = organism: Canis familiaris; assay: repolarization to reach -60mV, in canine Purkinje Fibers at a concentration of 1.0 uM at 1000 ms (simulating normal heart rate); format: functional, Canis lupus familiaris, Purkinje fiber; outline: as §2
Canis familiaris [13] = organism: Canis familiaris; assay: repolarization to reach -60mV, in canine Purkinje Fibers at a concentration of 0.10 uM at 1000 ms (simulating normal heart rate); format: functional, Canis lupus familiaris, Purkinje fiber; outline: as §2
Canis familiaris [14] = organism: Canis familiaris; assay: Maximum rate of rise of the upstroke of transmembrane potential, in canine Purkinje Fibers at a concentration of 0.10 uM at 1000 ms (simulating normal heart rate); format: functional; conditions: Canis lupus familiaris, Purkinje fiber; outline: as §1
Canis familiaris [15] = organism: Canis familiaris; assay: Repolarization to reach -60mV, in canine Purkinje Fibers at a concentration of 0.10 uM at 300 ms (simulating tachycardia); format: functional, Canis lupus familiaris, Purkinje fiber; outline: as §1
Canis familiaris [16] = organism: Canis familiaris; assay: Maximum rate of rise of the upstroke of transmembrane potential, in canine Purkinje Fibers at a concentration of 0.10 uM at 300 ms (simulating tachycardia); format: functional; conditions: Canis lupus familiaris, Purkinje fiber; outline: as §1
Canis familiaris [17] = assay: Atrial effective refractory period by the compound in open chest anesthetized dog, after iv administration at a dose of 5.0 mg/kg.; format: functional, Canis lupus familiaris, Cardiac atrium; design: unit not given here
Outline: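 Open-chest mongrel dogs under sodium pentobarbital anesthesia (30 mg/kg iv plus 5 mg/kg per h), paced at basic cycle length 300 ms. Atrial effective refractory period was determined by electrical stimulation before and after iv or intraduodenal compound and reported as change from control.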

Canis familiaris [18] = assay: Mean arterial pressure by the compound in open chest anesthetized dog, after iv administration at a dose of 5.0 mg/kg.; format: functional, Canis lupus familiaris, Artery; design: unit not given here
Outline: (§3)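 Hemodynamics (heart rate, mean arterial pressure) recorded in pentobarbital-anesthetized (30 mg/kg iv, 5 mg/kg per h maintenance) open-chest mongrel dogs during the refractoriness study at BCL 300 ms. Readings were taken before and after iv or intraduodenal compound and expressed as change from control.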

Canis familiaris [19] = assay: Atrial conduction time by the compound in open chest anesthetized dog, after iv administration at a dose of 5.0 mg/kg.; format: functional, Canis lupus familiaris, Cardiac atrium; design: unit not given here
Outline: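 Mongrel dogs anesthetized with sodium pentobarbital (30 mg/kg iv, then 5 mg/kg per h), chest opened, paced at BCL 300 ms. Atrial conduction time was taken as the interval between electrograms recorded at the proximal and distal sites of the atrial recording electrode array, before and after iv or intraduodenal dosing. Values are changes from control.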

Canis familiaris [20] = assay: Ventricular conduction time by the compound in open chest anesthetized dog, after iv administration at a dose of 5.0 mg/kg.; format: functional, Canis lupus familiaris, Heart; design: unit not given here
Outline: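 Mongrel dogs were anesthetized with sodium pentobarbital (30 mg/kg iv, then 5 mg/kg per h), the chest opened, and the heart paced at BCL 300 ms. Compound was given iv or intraduodenally. Ventricular conduction time was taken as the interval between electrograms at the proximal and distal sites of the recording electrode array. 2-5 dogs per dose.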

Canis familiaris [21] = assay: Heart beat by the compound in open chest anesthetized dog, after iv administration at a dose of 5.0 mg/kg.; format: functional, Canis lupus familiaris; design: unit not given here; outline: as §3
Canis familiaris [22] = assay: Ventricular effective refractory period by the compound in open chest anesthetized dog, after iv administration at a dose of 5.0 mg/kg.; format: functional, Canis lupus familiaris, Heart; design: unit not given here

SMILES	APD (Canis familiaris [6]) [%]	APD (Canis familiaris [7]) [%]	Vmax (Canis familiaris [10])	Vmax (Canis familiaris [11])	further results
CN(Cc1ccc2ccccc2n1)C[C@@H](O)COc1ccc(NS(C)(=O)=O)cc1	70	27	4	-1	Vmax (Canis familiaris [1]): -4; Vmax (Canis familiaris [2]): -9; APD (Canis familiaris [3]): 22%; Vmax (Canis familiaris [4]): 9; APD (Canis familiaris [5]): 12%; Vmax (Canis familiaris [8]): 6; APD (Canis familiaris [9]): 25%; APD (Canis familiaris [12]): 48%
COc1ccc2nc(CN(C)CC(O)COc3ccc(NS(C)(=O)=O)cc3)ccc2c1 (stereo not given)	54	16	0	-6	–
CS(=O)(=O)Nc1ccc(OCC(O)CN2CCN(c3ccccn3)CC2)cc1 (stereo not given)	53	24	9	12	–
CN(Cc1ccc2ccccc2n1)CC(O)COc1ccc(C#N)cc1 (stereo not given)	41	0	19	8	–
Cc1nc2ccccc2nc1CN(C)CC(O)COc1ccc(-n2ccnc2)cc1 (stereo not given)	69	24	13	10	–
CN(Cc1nc2ccccc2[nH]1)CC(O)COc1ccc(NS(C)(=O)=O)cc1 (stereo not given)	14	3	1	-11	–
CS(=O)(=O)Nc1ccc(OCCCN(Cc2ccc3cc(NS(C)(=O)=O)ccc3n2)C2CCCC2)cc1	–	–	–	–	APD (Canis familiaris [13]): 30%; Vmax (Canis familiaris [14]): 7; APD (Canis familiaris [15]): 13%; Vmax (Canis familiaris [16]): 8
CN(Cc1ccc2cc(NS(C)(=O)=O)ccc2n1)CC(O)COc1ccc(NS(C)(=O)=O)cc1 (stereo not given)	66	18	-6	-1	Vmax (Canis familiaris [1]): -2; Vmax (Canis familiaris [2]): -4; APD (Canis familiaris [3]): 17%; Vmax (Canis familiaris [4]): -12; APD (Canis familiaris [5]): 13%; Vmax (Canis familiaris [8]): -10; APD (Canis familiaris [9]): 42%; APD (Canis familiaris [12]): 55%
CN(CCCOc1ccc(NS(C)(=O)=O)cc1)Cc1cnc2ccccc2n1	62	27	-16	-14	–
Cc1nc2ccccc2nc1CN(C)CC(O)COc1ccc(NS(C)(=O)=O)cc1 (stereo not given)	17	11	7	3	–
CN(Cc1ccc2ccccc2n1)C[C@H](O)COc1ccc(NS(C)(=O)=O)cc1	54	27	-5	0	Vmax (Canis familiaris [1]): -4; Vmax (Canis familiaris [2]): -3; APD (Canis familiaris [3]): 14%; Vmax (Canis familiaris [4]): 9; APD (Canis familiaris [5]): 13%; Vmax (Canis familiaris [8]): 0; APD (Canis familiaris [9]): 22%; APD (Canis familiaris [12]): 40%
CN(Cc1ccc2ccccc2n1)CC(O)COc1ccc(-c2nn[nH]n2)cc1 (stereo not given)	11	4	-10	4	–
CC(C)N(Cc1ccc2ccccc2n1)CC(O)COc1ccc(NS(C)(=O)=O)cc1 (stereo not given)	49	30	-10	-11	–
CN(Cc1cnc2ccccc2n1)CC(O)COc1ccc(NS(C)(=O)=O)cc1 (stereo not given)	26	8	1	6	–
CN(Cc1ccc2cc(F)ccc2n1)CC(O)COc1ccc(NS(C)(=O)=O)cc1 (stereo not given)	55	22	11	8	Vmax (Canis familiaris [1]): 3; Vmax (Canis familiaris [2]): 4; APD (Canis familiaris [3]): 19%; Vmax (Canis familiaris [4]): 3; APD (Canis familiaris [5]): 12%; Vmax (Canis familiaris [8]): 5; APD (Canis familiaris [9]): 31%; APD (Canis familiaris [12]): 50%
CN(Cc1ccc2cc(Cl)ccc2n1)CC(O)COc1ccc(NS(C)(=O)=O)cc1 (stereo not given)	65	29	0	-2	–
Cn1c(N2CCN(CC(O)COc3ccc(NS(C)(=O)=O)cc3)CC2)nc2ccccc21 (stereo not given)	83	21	-3	-9	–
CN(Cc1nc2ccccc2n1C)CC(O)COc1ccc(NS(C)(=O)=O)cc1 (stereo not given)	19	12	7	4	–
CN(CCCOc1ccc(NS(C)(=O)=O)cc1)Cc1ccc2ccccc2n1	45	22	5	3	AERP (Canis familiaris [17]): 52; MBP (Canis familiaris [18]): -11; ACT (Canis familiaris [19]): -6; VCT (Canis familiaris [20]): 1; HR (Canis familiaris [21]): -23; VERP (Canis familiaris [22]): 30
CN(Cc1cc2ccccc2o1)CC(O)COc1ccc(NS(C)(=O)=O)cc1 (stereo not given)	47	16	4	16	–
CS(=O)(=O)Nc1ccc(OCC(O)CN2CCN(c3ncccn3)CC2)cc1 (stereo not given)	23	15	-17	-12	–
CN(Cc1ccc2ccccc2n1)CC(O)COc1ccc(-n2ccnc2)cc1 (stereo not given)	39	10	-15	-11	–
O=[N+]([O-])c1ccc(OCC(O)CN2CCN(c3ccccn3)CC2)cc1 (stereo not given)	29	15	8	-19	AERP (Canis familiaris [17]): 69; MBP (Canis familiaris [18]): -33; ACT (Canis familiaris [19]): 16; VCT (Canis familiaris [20]): -7; HR (Canis familiaris [21]): -33; VERP (Canis familiaris [22]): 25
CN(Cc1ccc2ccccc2n1)CC(O)COc1ccc([N+](=O)[O-])cc1 (stereo not given)	63	27	0	-10	–
